Experimental data taken from the array DNA melting data of Ke et al. (doi:10.1101/2024.01.08.574731).

What was measured:
[1] = folding enthalpy; higher = less favourable; fluorescence melt of hairpins on a sequencing array, two-state fit; settings: sodium 0.088 M
In short: (§1)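 Bootstrapped two-state fits yielded melting temperature and folding enthalpy for library hairpins. Cy3 fluorescence, with annealed Cy3 and quencher oligos, was imaged on a sequenced MiSeq flow cell in 50 mM Na-HEPES pH 8.0, 25 mM NaCl in 2.5 °C steps up to 60 °C, and normalised to pre-quench Cy3 and to control constructs. Four replicates were combined by inverse variance, and fitted temperatures were raised by 9.35 °C to match UV melts.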

[2] = melting temperature; fluorescence melt of hairpins on a sequencing array, two-state fit, raised by 9.35 °C to match UV melts; settings: sodium 0.088 M
In short: as §1

| Sequence | folding enthalpy [1] [kcal/mol] | Tm [2] [°C] |
| --- | --- | --- |
| GCGATAGGAAACTATCAC (.(((((....))))).) | -18.4 | 35.9 |
| GCCTAACGAAAGTTGGC (((.(((....)))))) | -31.3 | 53.7 |
| GCCAGGGGAAACCCCGGC (((.(((....))).))) | -38.6 | 59.8 |
| GGACCCCGAAAGGGATCC (((.(((....))).))) | -26.9 | 55.3 |
| GTCCGAGGAAACCCGGAC (((((.(....).))))) | -40.5 | 53.2 |
| GTAAAGGGAAACCTTTAC (((((((....))))))) | -41 | 51.3 |
| GATCGCCGAAAGGCAATC (((.(((....))).))) | -17.1 | 44.8 |
| GATCCCTAGGGGATC ((((((...)))))) | -35.4 | 61.1 |
| GCGTATCACGC ((((...)))) | -34.2 | 56.9 |
| GCTACCGAAAGGTACAGC ((((((....)))..))) | -13.6 | 42.5 |
| GTCCCAGGAAACCAGGAC ((((..(....)..)))) | -21.2 | 35.6 |
| CGGTCGGAAACGATCCG ((((((....))).))) | -43.2 | 50.5 |
| CGCTCCGGAAACGGTGCG (((.(((....))).))) | -31.3 | 60.2 |
| GCGAGCGAAAGCTCACGC ((((((....)))..))) | -14.8 | 60.8 |
| GTCGGCGCGAAAGCGGAC (((..(((....)))))) | -13.8 | 45.6 |
| GCAGACCGAAAGGTTGC (((.(((....)))))) | -28.9 | 53.5 |
| GATCGGCGACCCGATC ((((((....)))))) | -34.2 | 55.6 |
| GTCCTGCGAAAGCAAGAC (((.(((....))).))) | -23.3 | 48.1 |
| GGTGGGGGAAACCCCATC (.(((((....))))).) | -24.2 | 51.3 |
| GGTAAGGGAAACCCTACC ((((.((....)).)))) | -24.3 | 40 |
| GCACCCGAAAGGGGGTGC ((((((....)))..))) | -21 | 66.8 |
| GCGAGGCCTCGC ((((....)))) | -46 | 62.8 |
| GATCACGACTGTGATC ((((((....)))))) | -37.1 | 64 |

| Sequence | folding enthalpy [1] [kcal/mol] | Tm [2] [°C] |
| --- | --- | --- |
| GTCGGGGGAAACCCTGGC (.(.(((....))).).) | -21.8 | 43.9 |
| CGGACGGAAACGTCCCCG ((((((....)))..))) | -7.24 | 34.7 |
| GATCCTAGGGAGGATC ((((((....)))))) | -29.6 | 51.8 |
| GATCTGACGTCAGATC ((((((....)))))) | -42.6 | 55.5 |
| GAGCGACGAAAGTCCCTC (((.(((....))).))) | -16.1 | 43.6 |
| GCATTGTCGAAAGACTGC (((..(((....)))))) | -22.8 | 37.2 |
| GATCTGCATCAGATC ((((((...)))))) | -30.6 | 47.8 |
| GATCTCGACTGAGATC ((((((....)))))) | -45.9 | 55.8 |
| GGGCTAGGAAACCAGCCC (((((.(....).))))) | -44.8 | 54.1 |
| GGAAACGAAAGTTGCTCC ((((((....)))..))) | -12.8 | 27.1 |
| GTTCCCGAAAGGGTAAAC ((((((....)))..))) | -11.5 | 28.8 |
| GTGGGTTCGAAAGAACAC (((..(((....)))))) | -27 | 57.4 |
| GTGTCTGGAAACAGGCAC (((.(((....))).))) | -33.4 | 54.5 |
| GGCAGTCGAAAGACCGCC (((.(((....))).))) | -35 | 58 |
| GTGTACGAAAGTACGCAC ((((((....)))..))) | -14.5 | 49.9 |
| GGGCACGGAAACATGCCC (((((.(....).))))) | -37.6 | 51.5 |
| GCATGCTCGAAAGAGTGC (((..(((....)))))) | -15.8 | 34.3 |
| GATCAAGGAAACTCGATC ((((.((....)).)))) | -17.2 | 28.4 |
| GGTATGACGAAAGTCACC (((..(((....)))))) | -11.8 | 33.6 |
| GGAGGTCGAAAGACGTCC (((.(((....))).))) | -37.7 | 57.8 |
| GATCCGCTCCGGATC ((((((...)))))) | -37.5 | 59.2 |
| CGGGGGAAACCCCG (((((....))))) | -21.8 | 68.5 |
| GGCGAAGAAATTCGCC ((((((....)))))) | -36.2 | 63.1 |

| Sequence | folding enthalpy [1] [kcal/mol] | Tm [2] [°C] |
| --- | --- | --- |
| GCGACCGGAAACAGTCGC (((((.(....).))))) | -39.2 | 55.1 |
| GACTGCGGAAACGCAACC (..((((....))))..) | -9.21 | 25.1 |
| GGTGTCGGAAACGGCACC ((((.((....)).)))) | -46.5 | 64.7 |
| GCTACGCGAAAGCGGTGC ((..(((....)))..)) | -16 | 56 |
| GGTGCCGAAAGGCCCACC ((((((....)))..))) | -11.4 | 50.6 |
| GATCTAGCCTTAGATC ((((((....)))))) | -38.6 | 44.4 |
| GCAACGCGAAAGCCGTGC (((..((....))..))) | -14.8 | 49 |
| GGAAACGAAAGTTTCC ((((((....)))))) | -34.6 | 63.3 |
| GCTGAGGGAAACCCCAGC ((((.((....)).)))) | -33.3 | 51.4 |
| GACACCGAAAGGTGAGTC ((((((....)))..))) | -9.36 | 37.3 |
| GGCTTCGAAAGAATAGCC ((((((....)))..))) | -27.6 | 45.3 |
| GTACCCGGAAACGAGTAC ((((.((....)).)))) | -25.8 | 41.1 |
| CGGGCGGAAACGCTTCCG ((((((....)))..))) | -17.9 | 41 |
| GTTTGCGAAAGCATGAAC ((((((....)))..))) | -8.14 | 26.4 |
| GCCTTGCGAAAGCACAGC ((..(((....)))..)) | -7.49 | 45.1 |
| CGTGCGGAAACGCGTACG ((((((....)))..))) | -26.1 | 48.6 |
| CGCTCACGGAAACGTGCG (((..(((....)))))) | -15.6 | 39.6 |
| GCCGAGCGAAAGCTTAGC ((..(((....)))..)) | -14.7 | 39.9 |
| GATCGATGTTCGATC ((((((...)))))) | -29.4 | 51 |
| GATCGCAGTCGCGATC ((((((....)))))) | -34.5 | 68.5 |
| GCGGTGCGAAAGCCCTGC ((.(.((....)).).)) | -21.2 | 49.5 |
| GCAAGAACGAAAGTTTGC (((..(((....)))))) | -22.5 | 42.7 |
| GAAGTGCCGAAAGGCTTC (((..(((....)))))) | -7.5 | 35.5 |
